Experimental data: ChEMBL document CHEMBL4308838, “Subtle Modifications to the Indole-2-carboxamide Motif of the Negative Allosteric Modulator N-(( trans)-4-(2-(7-Cyano-3,4-dihydroisoquinolin-2(1 H)-yl)ethyl)cyclohexyl)-1 H-indole-2-carboxamide (SB269652) Yield Dramatic Changes in Pharmacological Activity at the Dopamine D2 Receptor” (J Med Chem, 2018)

The compounds below were run against D(2) dopamine receptor (Homo sapiens) (UniProt P14416) (assay: (§1) Negative allosteric modulation of human D2LR expressed in Flp-In-CHO cells assessed as inhibition of dopamine-indued ERK1/2 phosphorylation preincubated for 30 mins followed by dopamine addition and measured after 5 mins by AlphaScreen assay relative to control).
Chain of D(2) dopamine receptor (Homo sapiens) (P14416 whole entry): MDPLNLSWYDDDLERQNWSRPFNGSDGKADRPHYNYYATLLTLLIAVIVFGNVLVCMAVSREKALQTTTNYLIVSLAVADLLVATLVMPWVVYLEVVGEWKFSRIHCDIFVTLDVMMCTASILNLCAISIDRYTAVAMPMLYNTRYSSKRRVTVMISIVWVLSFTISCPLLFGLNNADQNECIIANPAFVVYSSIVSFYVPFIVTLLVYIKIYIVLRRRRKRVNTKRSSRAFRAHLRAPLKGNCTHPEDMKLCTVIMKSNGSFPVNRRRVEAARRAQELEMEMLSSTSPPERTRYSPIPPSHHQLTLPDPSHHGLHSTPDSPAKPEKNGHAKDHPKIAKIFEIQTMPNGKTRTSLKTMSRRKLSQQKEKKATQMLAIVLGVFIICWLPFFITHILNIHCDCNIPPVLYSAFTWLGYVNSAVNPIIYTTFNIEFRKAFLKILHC
Type: cell-based
Procedure, shortened: (§2)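 pERK1/2 signalling through the long D2 isoform (D2LR) expressed in FlpIn CHO cells. Test ligands were measured against increasing dopamine concentrations. Curves were fitted with an operational model of allosterism (functional affinity KB, cooperativity α, efficacy modulation β, net αβ) and with a Gaddum-Schild model (KB, Schild slope). The better fit was chosen by F-test. Mean ± SEM of three experiments run in duplicate.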

Compound	fold change (FC)
N#Cc1ccc2c(c1)CN(CC[C@H]1CC[C@H](NC(=O)c3c[nH]c4ncccc34)CC1)CC2	32
N#Cc1ccc2c(c1)CN(CC[C@H]1CC[C@H](NC(=O)c3cnc4ccccn34)CC1)CC2	210
N#Cc1ccc2c(c1)CN(CC[C@H]1CC[C@H](NC(=O)c3cc4ccccn4n3)CC1)CC2	33
N#Cc1ccc2c(c1)CN(CC[C@H]1CC[C@H](NC(=O)c3c[nH]c4cnccc34)CC1)CC2	275

Second part, the compound after the results:

fold change (FC)	Compound
15	N#Cc1ccc2c(c1)CN(CC[C@H]1CC[C@H](NC(=O)c3cc4ccc(F)cc4[nH]3)CC1)CC2
1800	N#Cc1ccc2c(c1)CN(CC[C@H]1CC[C@H](NC(=O)c3cc4ccncc4[nH]3)CC1)CC2
3	COc1cccc2[nH]c(C(=O)N[C@H]3CC[C@H](CCN4CCc5ccc(C#N)cc5C4)CC3)cc12
26	N#Cc1ccc2c(c1)CN(CC[C@H]1CC[C@H](NC(=O)c3cc4cccnc4[nH]3)CC1)CC2
32	N#Cc1ccc2c(c1)CN(CC[C@H]1CC[C@H](NC(=O)c3cc4c(F)cccc4[nH]3)CC1)CC2
62	N#Cc1ccc2c(c1)CN(CC[C@H]1CC[C@H](NC(=O)c3cc4cccc(F)c4[nH]3)CC1)CC2
63	N#Cc1ccc2c(c1)CN(CC[C@H]1CC[C@H](NC(=O)c3cc4cc(F)ccc4[nH]3)CC1)CC2

Each compound was assayed against D(2) dopamine receptor (Homo sapiens) (UniProt P14416) (assay: as §1, with “phosphorylation by measuring effect on dopamine efficacy” for “phosphorylation”).
Type: cell-based
Procedure, shortened: as §2

fold change (FC)	Compound
6	N#Cc1ccc2c(c1)CN(CC[C@H]1CC[C@H](NC(=O)c3c[nH]c4cccnc34)CC1)CC2

The compounds below were run against D(2) dopamine receptor (Homo sapiens) (UniProt P14416) (assay: Negative allosteric modulation of human D2LR expressed in Flp-In-CHO cells assessed as inhibition of dopamine-indued ERK1/2 phosphorylation by measuring co-operativity factor preincubated for 30 mins followed by dopamine addition and measured after 5 mins by AlphaScreen assay relative to control).
Type: cell-based
Procedure, shortened: as §2

fold change (FC)	Compound
21	N#Cc1ccc2c(c1)CN(CC[C@H]1CC[C@H](NC(=O)c3c[nH]c4cccnc34)CC1)CC2

The compounds below were run against D(2) dopamine receptor (Homo sapiens) (UniProt P14416) (assay: Negative allosteric modulation of human D2LR expressed in Flp-In-CHO cells assessed as inhibition of dopamine-indued ERK1/2 phosphorylation preincubated for 30 mins followed by dopamine addition and measured after 5 mins by AlphaScreen assay).
Type: cell-based
Procedure, shortened: as §2

Compound	Kb	pKb
N#Cc1ccc2c(c1)CN(CC[C@H]1CC[C@H](NC(=O)c3c[nH]c4ccccc34)CC1)CC2	63 nM	7.2
N#Cc1ccc2c(c1)CN(CC[C@H]1CC[C@H](NC(=O)c3c[nH]c4ccncc34)CC1)CC2	3.5 nM	8.46
N#Cc1ccc2c(c1)CN(CC[C@H]1CC[C@H](NC(=O)c3c[nH]c4ncccc34)CC1)CC2	34 nM	7.47
N#Cc1ccc2c(c1)CN(CC[C@H]1CC[C@H](NC(=O)c3cnn4ccccc34)CC1)CC2	40 nM	7.39
N#Cc1ccc2c(c1)CN(CC[C@H]1CC[C@H](NC(=O)c3cnc4ccccn34)CC1)CC2	24 nM	7.62
N#Cc1ccc2c(c1)CN(CC[C@H]1CC[C@H](NC(=O)c3cc4ccccn4n3)CC1)CC2	165 nM	6.78
N#Cc1ccc2c(c1)CN(CC[C@H]1CC[C@H](NC(=O)c3c[nH]c4cnccc34)CC1)CC2	10 nM	8
N#Cc1ccc2c(c1)CN(CC[C@H]1CC[C@H](NC(=O)c3cc4sccc4[nH]3)CC1)CC2	87 nM	7.06
N#Cc1ccc2c(c1)CN(CC[C@H]1CC[C@H](NC(=O)c3c[nH]c4cccnc34)CC1)CC2	0.148 nM	9.83

Other lines, results leading:

Kb	pKb	Compound
219 nM	6.66	N#Cc1ccc2c(c1)CN(CC[C@H]1CC[C@H](NC(=O)c3cc4ccc(F)cc4[nH]3)CC1)CC2
2.7 nM	8.57	N#Cc1ccc2c(c1)CN(CC[C@H]1CC[C@H](NC(=O)c3cc4ccncc4[nH]3)CC1)CC2
51 nM	7.29	COc1cccc2cc(C(=O)N[C@H]3CC[C@H](CCN4CCc5ccc(C#N)cc5C4)CC3)[nH]c12
2 nM	8.7	COc1ccc2[nH]c(C(=O)N[C@H]3CC[C@H](CCN4CCc5ccc(C#N)cc5C4)CC3)cc2c1
617 nM	6.21	COc1cccc2[nH]c(C(=O)N[C@H]3CC[C@H](CCN4CCc5ccc(C#N)cc5C4)CC3)cc12
	7.63	N#Cc1ccc2c(c1)CN(CC[C@H]1CC[C@H](NC(=O)c3cc4cccnc4[nH]3)CC1)CC2
47 nM	7.33	N#Cc1ccc2c(c1)CN(CC[C@H]1CC[C@H](NC(=O)c3cc4c(F)cccc4[nH]3)CC1)CC2
25 nM	7.6	COc1ccc2cc(C(=O)N[C@H]3CC[C@H](CCN4CCc5ccc(C#N)cc5C4)CC3)[nH]c2c1
4.5 nM	8.35	N#Cc1ccc2c(c1)CN(CC[C@H]1CC[C@H](NC(=O)c3cc4cccc(F)c4[nH]3)CC1)CC2
6.8 nM	8.17	N#Cc1ccc2c(c1)CN(CC[C@H]1CC[C@H](NC(=O)c3cc4cc(F)ccc4[nH]3)CC1)CC2

The compounds below were run against D(2) dopamine receptor (Homo sapiens) (UniProt P14416) (assay: Negative allosteric modulation of human D2LR expressed in Flp-In-CHO cells assessed as inhibition of dopamine-indued ERK1/2 phosphorylation by measuring co-operativity factor preincubated for 30 mins followed by dopamine addition and measured after 5 mins by AlphaScreen assay).
Type: cell-based
Procedure, shortened: as §2

Activity	log(activity)	Compound
0.048	-1.32	N#Cc1ccc2c(c1)CN(CC[C@H]1CC[C@H](NC(=O)c3c[nH]c4cccnc34)CC1)CC2

These compounds were tested against D(2) dopamine receptor (Homo sapiens) (UniProt P14416) (assay: Negative allosteric modulation of human D2LR expressed in Flp-In-CHO cells assessed as inhibition of dopamine-indued ERK1/2 phosphorylation by measuring negative co-operativity factor preincubated for 30 mins followed by dopamine addition and measured after 5 mins by AlphaScreen assay).
Type: cell-based
Procedure, shortened: as §2

Compound	Activity	log(activity)
N#Cc1ccc2c(c1)CN(CC[C@H]1CC[C@H](NC(=O)c3c[nH]c4ncccc34)CC1)CC2	0.032	-1.5
N#Cc1ccc2c(c1)CN(CC[C@H]1CC[C@H](NC(=O)c3cnc4ccccn34)CC1)CC2	0.0048	-2.31
N#Cc1ccc2c(c1)CN(CC[C@H]1CC[C@H](NC(=O)c3cc4ccccn4n3)CC1)CC2	0.03	-1.52
N#Cc1ccc2c(c1)CN(CC[C@H]1CC[C@H](NC(=O)c3c[nH]c4cnccc34)CC1)CC2	0.0036	-2.44

The next lines start with the values.

Activity	log(activity)	Compound
0.065	-1.19	N#Cc1ccc2c(c1)CN(CC[C@H]1CC[C@H](NC(=O)c3cc4ccc(F)cc4[nH]3)CC1)CC2
0.00055	-3.26	N#Cc1ccc2c(c1)CN(CC[C@H]1CC[C@H](NC(=O)c3cc4ccncc4[nH]3)CC1)CC2
0.3	-0.52	COc1cccc2[nH]c(C(=O)N[C@H]3CC[C@H](CCN4CCc5ccc(C#N)cc5C4)CC3)cc12
0.038	-1.42	N#Cc1ccc2c(c1)CN(CC[C@H]1CC[C@H](NC(=O)c3cc4cccnc4[nH]3)CC1)CC2
0.032	-1.5	N#Cc1ccc2c(c1)CN(CC[C@H]1CC[C@H](NC(=O)c3cc4c(F)cccc4[nH]3)CC1)CC2
0.016	-1.79	N#Cc1ccc2c(c1)CN(CC[C@H]1CC[C@H](NC(=O)c3cc4cccc(F)c4[nH]3)CC1)CC2
0.016	-1.8	N#Cc1ccc2c(c1)CN(CC[C@H]1CC[C@H](NC(=O)c3cc4cc(F)ccc4[nH]3)CC1)CC2

The compounds below were run against D(2) dopamine receptor (Homo sapiens) (UniProt P14416) (assay: Negative allosteric modulation of human D2LR expressed in Flp-In-CHO cells assessed as inhibition of dopamine-indued ERK1/2 phosphorylation by measuring effect on dopamine efficacy preincubated for 30 mins followed by dopamine addition and measured after 5 mins by AlphaScreen assay).
Type: cell-based
Procedure, shortened: as §2

Activity	log(activity)	Compound
0.16	-0.8	N#Cc1ccc2c(c1)CN(CC[C@H]1CC[C@H](NC(=O)c3c[nH]c4cccnc34)CC1)CC2
